Experimental data from ChEMBL document CHEMBL2062435, “Synthesis and in vitro antibacterial activity of gemifloxacin derivatives containing a substituted benzyloxime moiety” (2012).

system: Klebsiella pneumoniae; assay: Antimicrobial activity against Klebsiella pneumoniae 10-2 after 18-24 hrs by two-fold serial dilution method; format: functional
Method in brief: (§1)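 Agar-medium twofold serial dilution against Gram-positive and Gram-negative strains; MIC taken as the lowest compound concentration giving complete inhibition of bacterial growth after incubation at 35 °C for 18-24 h.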

SMILES | MIC [µg/mL]
CS(=O)(=O)O.Cc1ccc(CO/N=C2\CN(c3nc4c(cc3F)c(=O)c(C(=O)O)cn4C3CC3)CC2CN)cc1C (racemic) | > 128

system: Enterococcus faecalis; assay: Antimicrobial activity against Enterococcus faecalis 10-6 after 18-24 hrs by two-fold serial dilution method; format: functional; method in brief: as §1

SMILES | MIC [µg/mL]
CS(=O)(=O)O.Cc1ccc(CO/N=C2\CN(c3nc4c(cc3F)c(=O)c(C(=O)O)cn4C3CC3)CC2CN)cc1C (racemic) | 4

system: Klebsiella pneumoniae; assay: Antimicrobial activity against Klebsiella pneumoniae 10-3 after 18-24 hrs by two-fold serial dilution method; format: functional; method in brief: as §1

SMILES | MIC [µg/mL]
CS(=O)(=O)O.Cc1ccc(CO/N=C2\CN(c3nc4c(cc3F)c(=O)c(C(=O)O)cn4C3CC3)CC2CN)cc1C (racemic) | 8

system: Pseudomonas aeruginosa; assay: Antimicrobial activity against extended spectrum beta-lactamases-producing Pseudomonas aeruginosa 10-15 after 18-24 hrs by two-fold serial dilution method; format: functional; method in brief: as §1

SMILES | MIC [µg/mL]
CS(=O)(=O)O.Cc1ccc(CO/N=C2\CN(c3nc4c(cc3F)c(=O)c(C(=O)O)cn4C3CC3)CC2CN)cc1C (racemic) | 8

system: Staphylococcus aureus; assay: Antimicrobial activity against extended spectrum beta-lactamases-producing methicillin-resistant Staphylococcus aureus 10-15 after 18-24 hrs by two-fold serial dilution method; format: functional
Method in brief: (§2)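 Agar twofold serial dilution MIC against clinical isolates. MIC was taken as the lowest concentration giving complete inhibition of bacterial growth after incubation at 35 °C for 18-24 h.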

SMILES | MIC [µg/mL]
CS(=O)(=O)O.Cc1ccc(CO/N=C2\CN(c3nc4c(cc3F)c(=O)c(C(=O)O)cn4C3CC3)CC2CN)cc1C (racemic) | 0.25

system: Staphylococcus epidermidis; assay: Antimicrobial activity against extended spectrum beta-lactamases-producing methicillin-resistant Staphylococcus epidermidis 10-13 after 18-24 hrs by two-fold serial dilution method; format: functional; method in brief: as §2

SMILES | MIC [µg/mL]
CS(=O)(=O)O.Cc1ccc(CO/N=C2\CN(c3nc4c(cc3F)c(=O)c(C(=O)O)cn4C3CC3)CC2CN)cc1C (racemic) | 1

system: Enterococcus faecalis; assay: Antimicrobial activity against Enterococcus faecalis 10-7 after 18-24 hrs by two-fold serial dilution method; format: functional; method in brief: as §1

SMILES | MIC [µg/mL]
CS(=O)(=O)O.Cc1ccc(CO/N=C2\CN(c3nc4c(cc3F)c(=O)c(C(=O)O)cn4C3CC3)CC2CN)cc1C (racemic) | 4

system: Pseudomonas aeruginosa; assay: Antimicrobial activity against extended spectrum beta-lactamases-producing Pseudomonas aeruginosa 10-5 after 18-24 hrs by two-fold serial dilution method; format: functional; method in brief: as §1

SMILES | MIC [µg/mL]
CS(=O)(=O)O.Cc1ccc(CO/N=C2\CN(c3nc4c(cc3F)c(=O)c(C(=O)O)cn4C3CC3)CC2CN)cc1C (racemic) | 4

system: Staphylococcus epidermidis; assay: Antimicrobial activity against extended spectrum beta-lactamases-producing methicillin-sensitive Staphylococcus epidermidis 10-13 after 18-24 hrs by two-fold serial dilution method; format: functional; method in brief: as §1

SMILES | MIC [µg/mL]
CS(=O)(=O)O.Cc1ccc(CO/N=C2\CN(c3nc4c(cc3F)c(=O)c(C(=O)O)cn4C3CC3)CC2CN)cc1C (racemic) | 8

system: Staphylococcus aureus; assay: Antimicrobial activity against extended spectrum beta-lactamases-producing methicillin-sensitive Staphylococcus aureus 10-13 after 18-24 hrs by two-fold serial dilution method; format: functional; method in brief: as §1

SMILES | MIC [µg/mL]
CS(=O)(=O)O.Cc1ccc(CO/N=C2\CN(c3nc4c(cc3F)c(=O)c(C(=O)O)cn4C3CC3)CC2CN)cc1C (racemic) | 0.06

system: Staphylococcus epidermidis; assay: Antimicrobial activity against extended spectrum beta-lactamases-producing methicillin-sensitive Staphylococcus epidermidis 10-15 after 18-24 hrs by two-fold serial dilution method; format: functional; method in brief: as §1

SMILES | MIC [µg/mL]
CS(=O)(=O)O.Cc1ccc(CO/N=C2\CN(c3nc4c(cc3F)c(=O)c(C(=O)O)cn4C3CC3)CC2CN)cc1C (racemic) | 1

system: Klebsiella pneumoniae; assay: Antimicrobial activity against extended spectrum beta-lactamases-producing Klebsiella pneumoniae 10-2 after 18-24 hrs by two-fold serial dilution method; format: functional; method in brief: as §1

SMILES | MIC [µg/mL]
CS(=O)(=O)O.Cc1ccc(CO/N=C2\CN(c3nc4c(cc3F)c(=O)c(C(=O)O)cn4C3CC3)CC2CN)cc1C (racemic) | > 128

system: Klebsiella pneumoniae; assay: Antimicrobial activity against Klebsiella pneumoniae 10-4 after 18-24 hrs by two-fold serial dilution method; format: functional; method in brief: as §1

SMILES | MIC [µg/mL]
CS(=O)(=O)O.Cc1ccc(CO/N=C2\CN(c3nc4c(cc3F)c(=O)c(C(=O)O)cn4C3CC3)CC2CN)cc1C (racemic) | > 128

system: Pseudomonas aeruginosa; assay: Antimicrobial activity against Pseudomonas aeruginosa 10-12 after 18-24 hrs by two-fold serial dilution method; format: functional; method in brief: as §1

SMILES | MIC [µg/mL]
CS(=O)(=O)O.Cc1ccc(CO/N=C2\CN(c3nc4c(cc3F)c(=O)c(C(=O)O)cn4C3CC3)CC2CN)cc1C (racemic) | 4

system: Escherichia coli; assay: Antimicrobial activity against Escherichia coli 10-3 after 18-24 hrs by two-fold serial dilution method; format: functional; method in brief: as §1

SMILES | MIC [µg/mL]
CS(=O)(=O)O.Cc1ccc(CO/N=C2\CN(c3nc4c(cc3F)c(=O)c(C(=O)O)cn4C3CC3)CC2CN)cc1C (racemic) | 8

system: Klebsiella pneumoniae; assay: Antimicrobial activity against extended spectrum beta-lactamases-producing Klebsiella pneumoniae 10-1 after 18-24 hrs by two-fold serial dilution method; format: functional; method in brief: as §1

SMILES | MIC [µg/mL]
CS(=O)(=O)O.Cc1ccc(CO/N=C2\CN(c3nc4c(cc3F)c(=O)c(C(=O)O)cn4C3CC3)CC2CN)cc1C (racemic) | > 128

system: Streptococcus pneumoniae; assay: Antimicrobial activity against extended spectrum beta-lactamases-producing Streptococcus pneumoniae 10-4 after 18-24 hrs by two-fold serial dilution method; format: functional; method in brief: as §1

SMILES | MIC [µg/mL]
CS(=O)(=O)O.Cc1ccc(CO/N=C2\CN(c3nc4c(cc3F)c(=O)c(C(=O)O)cn4C3CC3)CC2CN)cc1C (racemic) | 0.5

system: Escherichia coli; assay: Antimicrobial activity against Escherichia coli 10-1 after 18-24 hrs by two-fold serial dilution method; format: functional; method in brief: as §1

SMILES | MIC [µg/mL]
CS(=O)(=O)O.Cc1ccc(CO/N=C2\CN(c3nc4c(cc3F)c(=O)c(C(=O)O)cn4C3CC3)CC2CN)cc1C (racemic) | 64

system: Staphylococcus aureus; assay: Antimicrobial activity against Staphylococcus aureus ATCC […] after 18-24 hrs by two-fold serial dilution method; format: functional; method in brief: as §1

SMILES | MIC [ng/mL]
CS(=O)(=O)O.Cc1ccc(CO/N=C2\CN(c3nc4c(cc3F)c(=O)c(C(=O)O)cn4C3CC3)CC2CN)cc1C (racemic) | 8

system: Enterococcus faecium; assay: Antimicrobial activity against Enterococcus faecium 10-9 after 18-24 hrs by two-fold serial dilution method; format: functional; method in brief: as §1

SMILES | MIC [µg/mL]
CS(=O)(=O)O.Cc1ccc(CO/N=C2\CN(c3nc4c(cc3F)c(=O)c(C(=O)O)cn4C3CC3)CC2CN)cc1C (racemic) | 8

system: Pseudomonas aeruginosa; assay: Antimicrobial activity against extended spectrum beta-lactamases-producing Pseudomonas aeruginosa 10-20 after 18-24 hrs by two-fold serial dilution method; format: functional; method in brief: as §1

SMILES | MIC [µg/mL]
CS(=O)(=O)O.Cc1ccc(CO/N=C2\CN(c3nc4c(cc3F)c(=O)c(C(=O)O)cn4C3CC3)CC2CN)cc1C (racemic) | 8

system: Klebsiella pneumoniae; assay: Antimicrobial activity against extended spectrum beta-lactamases-producing Klebsiella pneumoniae 10-3 after 18-24 hrs by two-fold serial dilution method; format: functional; method in brief: as §1

SMILES | MIC [µg/mL]
CS(=O)(=O)O.Cc1ccc(CO/N=C2\CN(c3nc4c(cc3F)c(=O)c(C(=O)O)cn4C3CC3)CC2CN)cc1C (racemic) | > 128

system: Escherichia coli; assay: Antimicrobial activity against extended spectrum beta-lactamases-producing Escherichia coli 10-3 after 18-24 hrs by two-fold serial dilution method; format: functional; method in brief: as §1

SMILES | MIC [µg/mL]
CS(=O)(=O)O.Cc1ccc(CO/N=C2\CN(c3nc4c(cc3F)c(=O)c(C(=O)O)cn4C3CC3)CC2CN)cc1C (racemic) | > 128

system: Staphylococcus aureus; assay: Antimicrobial activity against extended spectrum beta-lactamases-producing methicillin-sensitive Staphylococcus aureus 10-14 after 18-24 hrs by two-fold serial dilution method; format: functional; method in brief: as §1

SMILES | MIC [ng/mL]
CS(=O)(=O)O.Cc1ccc(CO/N=C2\CN(c3nc4c(cc3F)c(=O)c(C(=O)O)cn4C3CC3)CC2CN)cc1C (racemic) | < 8

system: Pseudomonas aeruginosa; assay: Antimicrobial activity against extended spectrum beta-lactamases-producing Pseudomonas aeruginosa 10-18 after 18-24 hrs by two-fold serial dilution method; format: functional; method in brief: as §1

SMILES | MIC [µg/mL]
CS(=O)(=O)O.Cc1ccc(CO/N=C2\CN(c3nc4c(cc3F)c(=O)c(C(=O)O)cn4C3CC3)CC2CN)cc1C (racemic) | 16

system: Staphylococcus epidermidis; assay: Antimicrobial activity against extended spectrum beta-lactamases-producing methicillin-sensitive Staphylococcus epidermidis 10-11 after 18-24 hrs by two-fold serial dilution method; format: functional; method in brief: as §1

SMILES | MIC [µg/mL]
CS(=O)(=O)O.Cc1ccc(CO/N=C2\CN(c3nc4c(cc3F)c(=O)c(C(=O)O)cn4C3CC3)CC2CN)cc1C (racemic) | 0.25

system: Enterococcus faecalis; assay: Antimicrobial activity against Enterococcus faecalis 10-5 after 18-24 hrs by two-fold serial dilution method; format: functional; method in brief: as §1

SMILES | MIC [µg/mL]
CS(=O)(=O)O.Cc1ccc(CO/N=C2\CN(c3nc4c(cc3F)c(=O)c(C(=O)O)cn4C3CC3)CC2CN)cc1C (racemic) | 0.5

system: Staphylococcus epidermidis; assay: Antimicrobial activity against extended spectrum beta-lactamases-producing methicillin-resistant Staphylococcus epidermidis 10-10 after 18-24 hrs by two-fold serial dilution method; format: functional; method in brief: as §2

SMILES | MIC [µg/mL]
CS(=O)(=O)O.Cc1ccc(CO/N=C2\CN(c3nc4c(cc3F)c(=O)c(C(=O)O)cn4C3CC3)CC2CN)cc1C (racemic) | 1

system: Escherichia coli; assay: Antimicrobial activity against Escherichia coli ATCC 25922 after 18-24 hrs by two-fold serial dilution method; format: functional; method in brief: as §1

SMILES | MIC [µg/mL]
CS(=O)(=O)O.Cc1ccc(CO/N=C2\CN(c3nc4c(cc3F)c(=O)c(C(=O)O)cn4C3CC3)CC2CN)cc1C (racemic) | 0.015

system: Pseudomonas aeruginosa; assay: Antimicrobial activity against extended spectrum beta-lactamases-producing Pseudomonas aeruginosa 10-9 after 18-24 hrs by two-fold serial dilution method; format: functional; method in brief: as §1

SMILES | MIC [µg/mL]
CS(=O)(=O)O.Cc1ccc(CO/N=C2\CN(c3nc4c(cc3F)c(=O)c(C(=O)O)cn4C3CC3)CC2CN)cc1C (racemic) | 4

system: Staphylococcus aureus; assay: Antimicrobial activity against extended spectrum beta-lactamases-producing methicillin-resistant Staphylococcus aureus 10-11 after 18-24 hrs by two-fold serial dilution method; format: functional; method in brief: as §2

SMILES | MIC [µg/mL]
CS(=O)(=O)O.Cc1ccc(CO/N=C2\CN(c3nc4c(cc3F)c(=O)c(C(=O)O)cn4C3CC3)CC2CN)cc1C (racemic) | 2

system: Escherichia coli; assay: Antimicrobial activity against extended spectrum beta-lactamases-producing Escherichia coli 10-2 after 18-24 hrs by two-fold serial dilution method; format: functional; method in brief: as §1

SMILES | MIC [µg/mL]
CS(=O)(=O)O.Cc1ccc(CO/N=C2\CN(c3nc4c(cc3F)c(=O)c(C(=O)O)cn4C3CC3)CC2CN)cc1C (racemic) | > 128

system: Escherichia coli; assay: Antimicrobial activity against Escherichia coli 10-2 after 18-24 hrs by two-fold serial dilution method; format: functional; method in brief: as §1

SMILES | MIC [µg/mL]
CS(=O)(=O)O.Cc1ccc(CO/N=C2\CN(c3nc4c(cc3F)c(=O)c(C(=O)O)cn4C3CC3)CC2CN)cc1C (racemic) | 8

system: Enterococcus faecium; assay: Antimicrobial activity against Enterococcus faecium 10-5 after 18-24 hrs by two-fold serial dilution method; format: functional; method in brief: as §1

SMILES | MIC [µg/mL]
CS(=O)(=O)O.Cc1ccc(CO/N=C2\CN(c3nc4c(cc3F)c(=O)c(C(=O)O)cn4C3CC3)CC2CN)cc1C (racemic) | 8

system: Escherichia coli; assay: Antimicrobial activity against extended spectrum beta-lactamases-producing Escherichia coli 10-4 after 18-24 hrs by two-fold serial dilution method; format: functional; method in brief: as §1

SMILES | MIC [µg/mL]
CS(=O)(=O)O.Cc1ccc(CO/N=C2\CN(c3nc4c(cc3F)c(=O)c(C(=O)O)cn4C3CC3)CC2CN)cc1C (racemic) | 8

system: Streptococcus pneumoniae; assay: Antimicrobial activity against extended spectrum beta-lactamases-producing Streptococcus pneumoniae 10-1 after 18-24 hrs by two-fold serial dilution method; format: functional; method in brief: as §1

SMILES | MIC [µg/mL]
CS(=O)(=O)O.Cc1ccc(CO/N=C2\CN(c3nc4c(cc3F)c(=O)c(C(=O)O)cn4C3CC3)CC2CN)cc1C (racemic) | 0.125
